Measured values published in ChEMBL document CHEMBL1154933, “2-Aminothiadiazole inhibitors of AKT1 as potential cancer therapeutics” (Bioorg Med Chem Lett, 2010).
Calls of active or inactive are those of the source. The calls are words filed in the database; no cut-off is given here.

How the values were obtained:
[1] = Selectivity ratio of IC50 for CDK2 to IC50 for AKT1
[2] = Inhibition of PKA
[3] = target: T1, RAC-alpha serine/threonine-protein kinase (Homo sapiens, UniProt P31749); test: Inhibition of human AKT1 in human U87MG cells assessed as PRAS40 phosphorylation after 1 hr by ELISA; assay type: cell-based, U-87MG ATCC
T1 sequence (P31749 whole entry): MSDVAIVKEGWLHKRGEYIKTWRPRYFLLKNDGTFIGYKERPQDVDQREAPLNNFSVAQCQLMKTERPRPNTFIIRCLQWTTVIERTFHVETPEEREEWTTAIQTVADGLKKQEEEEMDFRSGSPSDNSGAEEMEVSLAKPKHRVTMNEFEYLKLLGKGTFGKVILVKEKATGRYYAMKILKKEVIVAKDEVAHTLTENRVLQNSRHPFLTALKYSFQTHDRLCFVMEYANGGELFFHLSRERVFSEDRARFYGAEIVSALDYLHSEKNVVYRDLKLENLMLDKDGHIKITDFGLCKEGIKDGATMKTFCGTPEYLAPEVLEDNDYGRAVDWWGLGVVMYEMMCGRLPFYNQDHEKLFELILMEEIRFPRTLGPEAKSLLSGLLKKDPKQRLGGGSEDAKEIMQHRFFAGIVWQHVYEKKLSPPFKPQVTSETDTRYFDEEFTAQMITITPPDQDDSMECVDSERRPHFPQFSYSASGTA
In short: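 U87MG cells in 5% FBS medium were incubated with threefold serial dilutions of inhibitor for 1 h at 37 °C, then lysed. Phospho-PRAS40 (Thr246) was quantified by ELISA and normalized to total PRAS40. Mean ± SD where n ≥ 3.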

[4] = Clearance in Sprague-Dawley rat at 1 mg/kg, iv; assay type: ADME, organism-based; set-up: dose 1 mg/kg, route intravenous; settings: in vivo
In short: (§1)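 Male Sprague-Dawley rats, n = 3, given a single iv dose in 100% DMSO, at 1 mg/kg or 2 mg/kg depending on compound. Clearance, half-life and steady-state volume of distribution were taken from plasma exposure after the iv dose.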

[5] = target: T1, RAC-alpha serine/threonine-protein kinase; test: Inhibition of AKT1 after 10 mins by [gamma33]ATP assay
[6] = Half life in Sprague-Dawley rat at 1 mg/kg, iv; assay type: ADME, organism-based; set-up: dose 1 mg/kg, route intravenous; settings: in vivo; in short: as §1
[7] = Volume of distribution at steady state in Sprague-Dawley rat at 1 mg/kg, iv; assay type: ADME, organism-based; set-up: dose 1 mg/kg, route intravenous; settings: in vivo, read-out: Vdss; in short: as §1
[8] = target: T1, RAC-alpha serine/threonine-protein kinase; test: Inhibition of human AKT1 in human MDA-MB-468 cells assessed as phosphorylation-mediated nuclear translocation of GFP-tagged FKHRL1 by fluorescence microscopy; assay type: cell-based
In short: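 MDA-MB-468 cells stably expressing GFP-tagged FKHRL1 were treated with threefold serial dilutions of compound. Nuclear translocation of the fusion protein was scored by fluorescence microscopy. Mean ± SD where n ≥ 3, some values from a single run.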

[9] = target: Cyclin-dependent kinase 2 (Homo sapiens, UniProt P24941); test: Inhibition of CDK2
[10] = Volume of distribution at steady state in Sprague-Dawley rat at 2 mg/kg, iv; assay type: ADME, organism-based; set-up: dose 2 mg/kg, route intravenous; settings: in vivo, read-out: Vdss; in short: as §1
[11] = target: T2, Serine/threonine-protein kinase Sgk1 (Homo sapiens, UniProt O00141); test: Inhibition of SGK1
T2 sequence (O00141 whole entry): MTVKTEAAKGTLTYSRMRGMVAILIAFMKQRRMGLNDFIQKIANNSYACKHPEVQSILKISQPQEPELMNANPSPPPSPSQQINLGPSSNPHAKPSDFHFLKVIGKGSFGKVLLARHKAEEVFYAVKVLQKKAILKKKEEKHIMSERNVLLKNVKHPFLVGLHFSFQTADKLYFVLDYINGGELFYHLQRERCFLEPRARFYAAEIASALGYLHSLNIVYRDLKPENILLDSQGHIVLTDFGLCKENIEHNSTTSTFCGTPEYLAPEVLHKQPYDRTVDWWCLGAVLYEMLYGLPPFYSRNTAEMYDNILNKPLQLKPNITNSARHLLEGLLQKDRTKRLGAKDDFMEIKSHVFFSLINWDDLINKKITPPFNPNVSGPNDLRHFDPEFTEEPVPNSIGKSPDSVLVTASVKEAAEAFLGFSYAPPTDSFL

[12] = Cmax in Sprague-Dawley rat at 10 mg/kg, po; assay type: ADME, organism-based; set-up: dose 10 mg/kg, route oral; settings: in vivo
In short: (§2)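 Male Sprague-Dawley rats, n = 3, dosed orally at 10 mg/kg in 25% PEG 400/[…]. Cmax was taken from the oral exposure. Bioavailability was derived against the separate iv arm, which was 2 mg/kg in 100% DMSO.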

[13] = Oral bioavailability in Sprague-Dawley rat at 10 mg/kg; assay type: ADME, organism-based; settings: in vivo; in short: as §2
[14] = Cytotoxicity against human U87MG cells after 3 days by alamar blue staining; assay type: functional, cell-based, U-87MG ATCC; settings: U-87 MG, 72 h
In short: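 U-87 glioblastoma cells seeded at 6000 cells/well and exposed to compound over a concentration series for 3 days. Viability read by alamarBlue staining, run in triplicate, and EC50 derived.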

Mus musculus [15] = test: Inhibition of HGF-stimulated AKT signaling pathway in BALB/c mouse liver assessed as reduction in phosphorylated FKHRL1 level ip dosed 1 hr before HGF challenge and measured after 5 mins by Western blot analysis; assay type: functional, organism-based
Mus musculus [16] = test: Inhibition of HGF-stimulated AKT signaling pathway in BALB/c mouse liver assessed as reduction in phosphorylated FKHRL1 level at 30 mg/kg, ip dosed up to 6 hrs before HGF challenge and measured after 5 mins by Western blot analysis; assay type: functional, organism-based; set-up: dose 30 mg/kg
[17] = Half life in Sprague-Dawley rat at 2 mg/kg, iv; assay type: ADME, organism-based; set-up: dose 2 mg/kg, route intravenous; settings: in vivo; in short: as §1
[18] = Clearance in Sprague-Dawley rat at 2 mg/kg, iv; assay type: ADME, organism-based; set-up: dose 2 mg/kg, route intravenous; settings: in vivo; in short: as §1

Structure (SMILES) | IC50 [2] [nM] | IC50 [5] [nM] | IC50 [9] [nM] | other results
N[C@H](CNc1nnc(-c2ccc3[nH]ncc3c2)s1)Cc1ccc(C(F)(F)F)cc1 | 108 | 6 | 24 | Ratio IC50 [1]: 4; IC50 [3]: 444 nM; clearance [4]: 81.7 mL/min/kg; half-life [6]: 2.5 h; Vd [7]: 13.3 L/kg; IC50 [8]: 154 nM
Cc1cc2cc(-c3nnc(NC[C@@H](N)Cc4ccc(C(F)(F)F)cc4)s3)ccc2cn1 | 274 | 280 | 607 | 
N[C@H](CNc1nnc(-c2ccc3[nH]ncc3c2)s1)Cc1cccc(C(F)(F)F)c1 | 117 | 25 |  | 
N[C@H](CNc1nnc(-c2ccc3[nH]ncc3c2)s1)Cc1ccc(F)cc1 | 373 | 368 | 74 | 
N[C@H](CNc1nnc(-c2ccc3[nH]nc(C4CC4)c3c2)s1)Cc1ccc(C(F)(F)F)cc1 | 237 | 181 | 135 | 
N[C@H](CNc1nnc(-c2ccc3[nH]ncc3c2)s1)Cc1ccc(Cl)cc1Cl | 158 | 40 | 323 | Ratio IC50 [1]: 8
N[C@H](CNc1nnc(-c2ccc3[nH]nc(-c4ccccc4)c3c2)s1)Cc1cccc(C(F)(F)F)c1 | 368 | 413 | 79 | 
N[C@H](CNc1nnc(-c2ccc3cnccc3c2)s1)Cc1ccc(C(F)(F)F)cc1 | 8 | 3 | 53 | Ratio IC50 [1]: 20; Vd [10]: 3.8 L/kg; IC50 [3]: 247 nM; IC50 [11]: 2200 nM; Cmax [12]: 430 ng/mL; IC50 [8]: 695 nM; bioavailability [13]: 20%; EC50 [14]: 380 nM; inhibition (Mus musculus [15]): Dose-dependent effect; inhibition (Mus musculus [16]): Active; half-life [17]: 3.8 h; clearance [18]: 25 mL/min/kg
N[C@H](CNc1nnc(-c2ccc3[nH]ncc3c2)s1)Cc1ccc(Cl)cc1 | 157 | 24 | 41 | 

Now from value to compound, other results behind:

IC50 [2] [nM] | IC50 [5] [nM] | IC50 [9] [nM] | Structure (SMILES) | other results
 | > 2200 |  | Cc1n[nH]c2ccc(-c3nnc(NC[C@H](N)Cc4ccccc4)s3)cc12 | 
230 | 38 |  | Cc1n[nH]c2ccc(-c3nnc(NC[C@@H](N)Cc4cccc(F)c4)s3)cc12 | 
247 | 491 | 198 | Cc1n[nH]c2ccc(-c3nnc(NC[C@@H](N)Cc4ccccc4C(F)(F)F)s3)cc12 | 
54 | 76 | 72 | Cc1n[nH]c2ccc(-c3nnc(NC[C@@H](N)Cc4ccccc4)s3)cc12 | 
15 | 19 | 17 | Cc1n[nH]c2ccc(-c3nnc(NC[C@@H](N)Cc4cccc(Cl)c4)s3)cc12 | 
215 | 198 | 104 | Cc1n[nH]c2ccc(-c3nnc(NC[C@@H](N)Cc4ccccc4F)s3)cc12 | 
27 | 14 | 19 | Cc1n[nH]c2ccc(-c3nnc(NC[C@@H](N)Cc4ccc(F)c(F)c4)s3)cc12 | 
6.5 | 6.1 | 35 | Cc1n[nH]c2ccc(-c3nnc(NC[C@@H](N)Cc4cccc(C(F)(F)F)c4)s3)cc12 | 
106 | 47 | 57 | Cc1n[nH]c2ccc(-c3nnc(NC[C@@H](N)Cc4ccccc4Cl)s3)cc12 | 
11 | 8.9 | 72 | Cc1n[nH]c2ccc(-c3nnc(NC[C@@H](N)Cc4ccc(Cl)cc4)s3)cc12 | 
43 | 18 | 70 | Cc1n[nH]c2ccc(-c3nnc(NC[C@@H](N)Cc4ccc(Cl)cc4Cl)s3)cc12 | 
13 | 5.5 | 17 | Cc1n[nH]c2ccc(-c3nnc(NC[C@@H](N)Cc4ccc(C(F)(F)F)cc4)s3)cc12 | IC50 [3]: 357 nM; clearance [4]: 46.7 mL/min/kg; half-life [6]: 4.1 h; Vd [7]: 13.7 L/kg; IC50 [8]: 333 nM
 | 370 |  | CCc1n[nH]c2ccc(-c3nnc(NC[C@@H](N)Cc4ccccc4)s3)cc12 | 
